Assay results reported in ChEMBL document CHEMBL1955778, “Design and synthesis of novel 7-aminoquinazoline derivatives: antitumor and anticonvulsant activities” (Bioorg Med Chem Lett, 2012).

Columns and labels:
Type in all cases: functional
SNB-19 = assay: Growth inhibition of human SNB19 cells at 10 uM relative to control; conditions: read-out: GI
Method in brief: (§1)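 Single-dose screen across the 60-cell-line human tumor panel at 10 μM. Growth inhibition is reported as a percentage, taken as 100 minus the % growth relative to untreated control.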

HCT-116 = assay: Growth inhibition of human HCT116 cells at 10 uM relative to control; conditions: read-out: GI
Method in brief: (§2)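 Each cell line in a 60-line human tumour panel exposed to one 10 μM concentration. Growth inhibition percentage computed as 100 minus the percentage activity relative to control.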

K562 = assay: Growth inhibition of human K562 cells at 10 uM relative to control; conditions: read-out: GI; method in brief: as §2
OVCAR-4 = assay: Growth inhibition of human OVCAR4 cells at 10 uM relative to control; conditions: read-out: GI; method in brief: as §2
MOLT-4 = assay: Growth inhibition of human MOLT4 cells at 10 uM relative to control; conditions: read-out: GI; method in brief: as §2
TK-10 = assay: Growth inhibition of human TK10 cells at 10 uM relative to control; conditions: read-out: GI; method in brief: as §1
UACC-62 = assay: Growth inhibition of human UACC62 cells at 10 uM relative to control; conditions: read-out: GI; method in brief: as §1
MDA-MB-468 = assay: Growth inhibition of human MDA-MB-468 cells at 10 uM relative to control; conditions: read-out: GI; method in brief: as §2
OVCAR-8 = assay: Growth inhibition of human OVCAR8 cells at 10 uM relative to control; conditions: read-out: GI; method in brief: as §2
BT-549 = assay: Growth inhibition of human BT549 cells at 10 uM relative to control; conditions: read-out: GI; method in brief: as §2
EKVX = assay: Growth inhibition of human EKVX cells at 10 uM relative to control; conditions: read-out: GI; method in brief: as §2
HL-60(TB) = assay: Growth inhibition of human HL-60(TB) cells at 10 uM relative to control; conditions: read-out: GI
Method in brief: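 Single-dose screen at 10 μM across the 60-cell-line tumour panel. Percent growth inhibition = 100 minus percent growth activity relative to untreated control.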

HOP-62 = assay: Growth inhibition of human HOP62 cells at 10 uM relative to control; conditions: read-out: GI; method in brief: as §2
PC-3 = assay: Growth inhibition of human PC3 cells at 10 uM relative to control; conditions: read-out: GI; method in brief: as §2
Mus musculus [1] = assay: Anticonvulsant activity in mouse assessed as protection against pentylenetetrazol-induced seizure at 1 mmol/kg, ip administered 30 min prior to pentylenetetrazol-challenge measured after 60 mins relative to control
KM12 = assay: Growth inhibition of human KM12 cells at 10 uM relative to control; conditions: read-out: GI; method in brief: as §2
HCT-15 = assay: Growth inhibition of human HCT15 cells at 10 uM relative to control; conditions: read-out: GI; method in brief: as §2
Mus musculus [2] = assay: Anticonvulsant activity in mouse assessed as protection against maximal electroshock-induced seizure at 1 mmol/kg, ip administered 30 min prior to maximal electroshock-challenge measured after 60 mins relative to control
SK-MEL-5 = assay: Growth inhibition of human SK-MEL-5 cells at 10 uM relative to control; conditions: read-out: GI; method in brief: as §2
SN12C = assay: Growth inhibition of human SN12C cells at 10 uM relative to control; conditions: read-out: GI; method in brief: as §1
M14 = assay: Growth inhibition of human M14 cells at 10 uM relative to control; conditions: read-out: GI; method in brief: as §2
A549 = assay: Growth inhibition of human A549 cells at 10 uM relative to control; conditions: read-out: GI; method in brief: as §2
T47D = assay: Growth inhibition of human T47D cells at 10 uM relative to control; conditions: read-out: GI; method in brief: as §1
A498 = assay: Growth inhibition of human A498 cells at 10 uM relative to control; conditions: read-out: GI; method in brief: as §2
SNB-75 = assay: Growth inhibition of human SNB75 cells at 10 uM relative to control; conditions: read-out: GI; method in brief: as §1
ACHN = assay: Growth inhibition of human ACHN cells at 10 uM relative to control; conditions: read-out: GI; method in brief: as §2
Mus musculus [3] = assay: Anticonvulsant activity in mouse assessed as protection against strychnine-induced seizure at 1 mmol/kg, ip administered 30 min prior to strychnine-challenge measured after 60 mins relative to control
RPMI-8226 = assay: Growth inhibition of human RPMI8226 cells at 10 uM relative to control; conditions: read-out: GI; method in brief: as §2
Malme-3M = assay: Growth inhibition of human MALME-3M cells at 10 uM relative to control; conditions: read-out: GI; method in brief: as §2
UO-31 = assay: Growth inhibition of human UO31 cells at 10 uM relative to control; conditions: read-out: GI; method in brief: as §1
SR = assay: Growth inhibition of human SR cells at 10 uM relative to control; conditions: read-out: GI; method in brief: as §1
CAKI-1 = assay: Growth inhibition of human CAKI-1 cells at 10 uM relative to control; conditions: read-out: GI; method in brief: as §2
MDA-MB-435 = assay: Growth inhibition of human MDA-MB-435 cells at 10 uM relative to control; conditions: read-out: GI; method in brief: as §2
MCF7 = assay: Growth inhibition of human MCF7 cells at 10 uM relative to control; conditions: read-out: GI; method in brief: as §2
OVCAR-5 = assay: Growth inhibition of human OVCAR5 cells at 10 uM relative to control; conditions: read-out: GI; method in brief: as §2
U-251 = assay: Growth inhibition of human U251 cells at 10 uM relative to control; conditions: read-out: GI; method in brief: as §1
SF-539 = assay: Growth inhibition of human SF539 cells at 10 uM relative to control; conditions: read-out: GI; method in brief: as §2
SF-295 = assay: Growth inhibition of human SF295 cells at 10 uM relative to control; conditions: read-out: GI; method in brief: as §2
NCI-H522 = assay: Growth inhibition of human NCI-H522 cells at 10 uM relative to control; conditions: read-out: GI; method in brief: as §2
NCI-H322M = assay: Growth inhibition of human NCI-H322M cells at 10 uM relative to control; conditions: read-out: GI; method in brief: as §2
SF-268 = assay: Growth inhibition of human SF268 cells at 10 uM relative to control; conditions: read-out: GI; method in brief: as §2
HCC 2998 = assay: Growth inhibition of human HCC2998 cells at 10 uM relative to control; conditions: read-out: GI; method in brief: as §2
CCRF-CEM = assay: Growth inhibition of human CCRF-CEM cells at 10 uM relative to control; conditions: read-out: GI; method in brief: as §2
SK-OV-3 = assay: Growth inhibition of human SKOV3 cells at 10 uM relative to control; conditions: read-out: GI; method in brief: as §2

| Structure (SMILES) | inhibition of growth at 10 µM (SNB-19) [%] | inhibition of growth at 10 µM (TK-10) [%] | inhibition of growth at 10 µM (UACC-62) [%] | inhibition of growth at 10 µM (BT-549) [%] | inhibition of growth at 10 µM (EKVX) [%] | inhibition of growth at 10 µM (HOP-62) [%] | inhibition of growth at 10 µM (PC-3) [%] | inhibition of growth at 10 µM (KM12) [%] | inhibition of growth at 10 µM (HCT-15) [%] | inhibition of growth at 10 µM (M14) [%] | inhibition of growth at 10 µM (T47D) [%] | inhibition of growth at 10 µM (A498) [%] | inhibition of growth at 10 µM (SNB-75) [%] | inhibition of growth at 10 µM (RPMI-8226) [%] | inhibition of growth at 10 µM (Malme-3M) [%] | inhibition of growth at 10 µM (UO-31) [%] | inhibition of growth at 10 µM (CAKI-1) [%] | inhibition of growth at 10 µM (MDA-MB-435) [%] | inhibition of growth at 10 µM (OVCAR-5) [%] | inhibition of growth at 10 µM (U-251) [%] | also measured |
| --- | --- | --- | --- | --- | --- | --- | --- | --- | --- | --- | --- | --- | --- | --- | --- | --- | --- | --- | --- | --- | --- |
| Cc1ccccc1-n1c(C)nc2cc(NC(=O)c3ccccc3)ccc2c1=O | 14 | 24 | 23 | 18 | 11.1 | 5 | 8 | 26.6 | 3.7 | 12 | 28 | 23 | 21.2 | 2 | 6 | 2.5 | 4 | 16.3 | 12 | 9 | inhibition of growth at 10 µM (HCT-116): 3.2%; inhibition of growth at 10 µM (K562): 9%; inhibition of growth at 10 µM (OVCAR-4): 17.3%; inhibition of growth at 10 µM (MOLT-4): 8.2%; inhibition of growth at 10 µM (MDA-MB-468): 2%; inhibition of growth at 10 µM (OVCAR-8): 5%; inhibition of growth at 10 µM (HL-60(TB)): 6%; Activity (Mus musculus [1]): 33%; Activity (Mus musculus [2]): 33%; inhibition of growth at 10 µM (SK-MEL-5): 17%; inhibition of growth at 10 µM (SN12C): 15%; inhibition of growth at 10 µM (A549): 11%; inhibition of growth at 10 µM (ACHN): 24%; Activity (Mus musculus [3]): 0%; inhibition of growth at 10 µM (SR): 3.5%; inhibition of growth at 10 µM (MCF7): 7%; inhibition of growth at 10 µM (SF-539): 10%; inhibition of growth at 10 µM (SF-295): 29% |
| Cc1ccccc1-n1c(C)nc2cc(N)ccc2c1=S | 2 | 10 | 9 | 8 | 15.2 | 5.5 | 9.5 | 8.3 | 2.5 | 4 | 11 | 20 | 15.5 | 4 | 17 | 22 | 5 | 9.8 | 10 | 6 | inhibition of growth at 10 µM (NCI-H522): 4%; inhibition of growth at 10 µM (NCI-H322M): 11.1%; inhibition of growth at 10 µM (SF-268): 10.6%; inhibition of growth at 10 µM (HCC 2998): 16.6%; inhibition of growth at 10 µM (CCRF-CEM): 9.5%; inhibition of growth at 10 µM (SF-539): 2%; inhibition of growth at 10 µM (SF-295): 16.6%; inhibition of growth at 10 µM (SK-OV-3): 5% |
